Bioassay records from PubChem BioAssay.
Shown are actives, neighbours in structure and some others; about 9.4% of the full set was active somewhere.
CSC inhib – blocks cancer stem cells. AID 2717. inhibition, % at 7.5 µM. 300,000 tested, 1.1% active. cancer stem cell-like cells viability, luminescence; in the data active means inhibition above about 75%; inconclusive means no clear call, values can overlap the other calls; tested in HMLE shEcad cells
L major viab – reduces viability of Leishmania major promastigotes | resazurin fluorescence viability | inhibition, % at 10 µM | 200,000 tested, 9% active | AID 1063; in the data active means inhibition above about 50%;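 further: promastigotes grown with compound for 44 hours at 28 °C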
Beta apoptosis – blocks beta cell apoptosis | AID 435005 | protection from apoptosis, % (test concentration not listed) | INS-1E cytokine-induced death, ATP luminescence, 48 h; percent of positive-control rescue, neutral wells zero | 300,000 tested, 0.8% active;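 active means Every replicate reaches about 75%, or at least half do and their mean reaches it too, limit read from the data; inconclusive means At least half of replicates reach the limit but their mean does not; inactive means Under half of replicates reach the limit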;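 further: 0% = cytokine-treated negative control wells and 100% = positive control rescue; higher means more ATP so stronger rescue from cytokine killing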
T cruzi inh – T. cruzi replication inhibition; 300,000 tested, 1.4% active; inhibition, % (test concentration not listed); T. cruzi beta-gal in NIH3T3, luminescence, 90 h;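 active means mean inhibition across valid replicates above about 55%, limit read from the data; inconclusive means mean below that limit but half or more replicates reach it; inactive means mean below it, under half of replicates reach it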;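 further: signal also drops with host cell toxicity which is not excluded here; 0% = plate median of DMSO wells and 100% = zero luminescence signal; higher percent means less beta-gal luminescence so fewer parasites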
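System: mouse NIH/3T3 fibroblasts infected with β-gal-expressing T. cruzi Tulahuen C4 / Input: NIH/3T3 cells, 5,000 per well / Buffer or medium: Low-serum DMEM with 2% FBS / Probe or stimulus: 5000 reporter trypomastigotes per well / Schedule: ≥90 h infection period, 3 h prior cell attachment / Measured by: GalScreen luminescence, 60 min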
Mdm2 MdmX PPI – disrupts the human Mdm2-MdmX interaction. SaOS-2 split-luciferase Mdm2/MdmX complementation, luminescence. inhibition, % at 8 µM. 330,000 tested, 3% active;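 active means inhibition of at least 50% at 8 µM in the primary screen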
SKKanGAS inh – inhibitors of SKKanGAS S. pyogenes growth in kanamycin (SK-promoter or general growth effect). BacTiter-Glo, 6 h. inhibition, % at 7.5 µM. 300,000 tested, 1.3% active. AID 1662;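 active means mean replicate score, as percent of positive control median, at least 50; inconclusive means mean below 50 but one replicate at or above 50; inactive means mean and every replicate below 50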;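 further: strain carries kanamycin resistance gene driven by streptokinase promoter and grows in 40 µg/ml kanamycin; loss of luminescence reflects streptokinase promoter inhibition or plain growth inhibition; 0% = median of DMSO wells and 100% = positive control at its reference dose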
Active calls of the source: *; ? = inconclusive; nt = not tested or not shown.

SMILES	CSC inhib	L major viab	Beta apoptosis	T cruzi inh	Mdm2 MdmX PPI	SKKanGAS inh
CCOC(=O)Cc1cc(=O)[nH]c(/N=C(\N)Nc2ccc(C)c(C)c2)n1	nt	3	-1	-29	9	3
Cc1nc(C(=O)N2CCc3c([nH]c4ccccc34)C2c2cc(F)ccc2F)cs1 (stereo unspecified)	-8	54*	3	12	-14	6
Cc1cccc(NC(=O)C2CCN(S(=O)(=O)c3c(C)noc3/C=C/c3ccco3)CC2)n1	2	99*	-13	19	22	28
OCC1(CCOc2ccccc2)CCN(Cc2ccc3cccc(F)c3n2)CC1	-4	82*	-4	-22	19	-4
O=c1[nH]c(CN2CCN(c3ccccn3)CC2)nc2c(Br)cc(Br)cc12	81*	nt	-12	-9	43	12
Cc1c(Cl)cccc1Nc1nc(N)nc(CN2CCCCCC2)n1	4	81*	0	1	22	3
CCC(=O)Nc1nc2ccccc2n1Cc1ccc(Cl)cc1	-11	99*	17	62*	32	62*
CCN(c1ccccc1)S(=O)(=O)c1ccc(Cl)c(NC(=O)COC(=O)c2ccc(O)cc2)c1	-1	1	1	9	15	8
COc1cc(CNc2ccc(N3CCCC3)cc2)cc(Cl)c1OC	51	39	63	73*	41	7
O=C(Nc1ccc(F)cc1)Nc1ccc(Oc2ncnc3cc(Cl)ccc23)nc1	-7	nt	-4	-9	27	-16
CCc1noc(C)c1C(=O)N1CCCC(C(=O)c2cc(F)ccc2OC)C1 (stereo unspecified)	-3	-3	-11	55*	17	1
O=C(NNC(=O)C12CC3CC(CC(O)(C3)C1)C2)c1csc(N2CCOCC2)n1	-11	nt	-5	-1	-1	8
N=C1/C(=C/c2cccs2)C(=O)N=C2SN=C(SCc3ccccc3)N12	6	-10	4	-4	-8	81*
Cc1cccc(Nc2nnc(SCC(=O)NCC3CCCO3)s2)c1C (stereo unspecified)	-12	nt	1	nt	12	nt
O=S(=O)(c1ccccc1)N1CCN=C1SCc1ccc(Cl)c(Cl)c1	38	51*	2	33	25	1
Cc1nc(N2CCCCC2)c2c(C)c(C(=O)Nc3cccc(C(F)(F)F)c3)sc2n1	nt	62*	27	65*	30	43
OCCNCCCCSc1ccc(Cl)cc1	-5	96*	1	9	2	6
CCNc1nc(NCC)nc(SCCOC(=O)Nc2ccccc2)n1	0	77*	2	10	22	-2
Nc1ncnc2nc(SCC(=O)Nc3ccccc3F)[nH]c12	4	nt	-5	-15	32	-5
CCC(C)[C@H](NC(=O)OC(C)(C)C)C(=O)NCC1CCC(C(=O)N[C@@H](Cc2ccccc2)C(=O)O)CC1 (stereo partly specified)	-3	nt	-6	-3	-25	3
CC(C)NCC(O)COCc1ccc(Cl)cc1 (stereo unspecified)	-2	-3	0	3	-6	-6
Cc1ccccc1CC(=O)Nc1cccc(S(=O)(=O)N2CCCC2)c1	10	nt	-5	nt	10	nt
Cc1nc2ccccc2c(=O)n1NC(=O)/C=C/c1ccccc1Cl	9	69*	0	-2	34	5
Cc1ccc(S(=O)(=O)N(C(=O)c2ccncc2)c2ccc(OC(=O)c3ccncc3)c3ccccc23)cc1	26	98*	-26	5	8	7
O=c1[nH]c(CN2CCN(c3ncccn3)CC2)nc2c(Br)cc(Br)cc12	28	nt	5	1	27	14
SMILES	CSC inhib	L major viab	Beta apoptosis	T cruzi inh	Mdm2 MdmX PPI	SKKanGAS inh
OC(COCc1ccc2c(c1)OCO2)CN1CCN(Cc2ccccc2)CC1 (stereo unspecified)	-8	89*	-9	12	5	0
O=C(Cc1ccccc1)Nc1ccc(C(=O)O)cc1	-14	-7	-11	0	-22	-1
COc1ccc(Cl)cc1NC(=O)CN(C)C(=O)C12CC3CC(CC(Cl)(C3)C1)C2	-8	nt	-4	16	23	4
Cc1cccn2c(/C=N/OCc3cccc(F)c3)c(-c3ccc(Cl)cc3)nc12	85*	56*	5	22	21	20
Fc1cccc(NC(=S)NCCN2CCOCC2)c1	-6	67*	-3	-6	-7	-3
Cc1cc2oc(=O)cc(CN3CCN(C/C=C/c4ccccc4)CC3)c2cc1O	-7	100*	12	55*	42	7
COC(=O)c1c(NC(NC(=O)C(C)C)C(Cl)(Cl)Cl)sc2c1CCC2 (stereo unspecified)	16	53*	6	9	3	28
O=C(NCc1ccncc1)C(=O)NCC(c1ccco1)N1CCN(c2ccc(F)cc2)CC1 (stereo unspecified)	0	55*	3	-11	-14	-1
Cc1ccc(C)c(NC(=O)C(Sc2ncnc3ccccc23)c2ccccc2)c1 (stereo unspecified)	4	73*	7	4	28	5
O=C(Nc1ccc(N2CCCCC2)cc1)c1ccc(F)cc1F	-1	nt	4	32	-88	-2
c1ccc2c(NCC3CCCO3)nc(N3CCOCC3)nc2c1 (stereo unspecified)	-18	9	-2	3	-4	-6
CCOC(=O)c1[nH]ncc1CN1CCCC(C(=O)c2ccc(C(C)(C)C)cc2)C1 (stereo unspecified)	-1	74*	-3	3	14	-21
CCOc1ccc(CC2c3cc(OCC)c(OCC)cc3CCN2C(=O)c2cc(OC)c(OC)c(OC)c2)cc1OCC (stereo unspecified)	-4	55*	4	10	28	3
O=S(=O)(Nc1nc2ccccc2nc1N1CCN(c2ccccn2)CC1)c1ccc(Cl)cc1	nt	66*	nt	nt	nt	nt
CCC(=O)N1c2ccc(S(=O)(=O)N3CCOCC3)cc2CC1C (stereo unspecified)	-1	nt	-1	-9	12	0
COc1cc(/C=N/NC(=O)C23CC4CC(CC(C4)C2)C3)cc(Br)c1O	0	-4	-3	-14	-4	8
CC1(C)N=C(N)N=C(N)N1c1cccc(CN)c1	-13	nt	nt	-3	-5	-16
O=C(C1COc2ccccc2O1)N1CCN(Cc2ccc(Br)cc2F)CC1 (stereo unspecified)	10	nt	2	22	25	7
CCCCC(=O)Nc1ccc(NCc2ccc(C)s2)cc1	-14	nt	3	3	nt	-2
O=C(COc1ccccc1/C=C1/NC(=O)NC1=O)Nc1ccccc1	-14	-4	-5	3	-3	-6
COc1ccc(NS(=O)(=O)c2ccc3c(c2)oc(=O)n3C)c(OC)c1	-9	-5	-3	4	8	-2
CCCN1C(=O)/C(=C/c2ccc(C)s2)SC1=Nc1ccc(OC)cc1	16	3	2	23	10	18
CCCCN=C(NNc1ccc(Br)cc1)C(=O)OCC	136*	31	-7	4	0	9
